Published values gathered from unrelated publications.
Each line is one published result; the experiments were not run side by side.
Read-out: cell growth or viability

C=CC(=O)N1CCN(c2nc(=O)n(-c3c(C)ccnc3C(C)C)c3nc(-c4c(O)cccc4F)c(F)cc23)[C@@H](C)C1
IC50 (TOV21G; ATP luminescence): > 10 µM

C=CC(=O)NC1CCN(c2ncc3ncnc(Nc4ccc(Oc5ccc6c(c5)ncn6C)c(C)c4)c3n2)CC1
EC50 (CAL-120): 4.93 µM

C=C(F)C(=O)N1CCN(c2nc(OC[C@@H]3CCCN3C)nc3c2CCN(c2cccc4cccc(Cl)c24)C3)C[C@@H]1CC#N
IC50 (TOV21G; ATP luminescence): > 10 µM

CCNCCCn1c2c(c3cc(OC)c(OC)cc3c1=O)C(=O)c1cc3c(nc1-2)OCO3
IC50 (RPMI-8226; MTS; 72 h): 0.19 µM

CCCN1C(=O)[C@H](CC(C)C)NC(=O)[C@@H](N(C)C(=O)[C@H](CC2CCC2)NC(=O)[C@@H]2C[C@@H](F)CN2C(=O)[C@@](C)(O)C(F)(F)F)CCCCNC(=O)C2(CC2)NC(=O)[C@@H]1Cc1cc(Cl)ccc1Cl
GI50 (NCI-H69; MTT; 5 days): 0.006 µM

C[C@H](NC(=O)[C@H](CC(=O)NCC(C)(C)C)NC(=O)C(=O)c1c[nH]c2ccccc12)C(=O)NCc1ccc(F)cc1F
IC50 (RPMI-8226; MTS; 72 h): 11.5 µM

CCC[C@H]1NC(=O)[C@H](Cc2cc(Cl)ccc2-c2cnn(C)c2)N(C)C(=O)[C@H](CC(C)C)NC(=O)[C@@H](N(C)C(=O)[C@H](CCCCN2CCOCC2)NC(=O)[C@@H](c2cccnc2)C2CCCCC2)CCCCNC1=O
GI50 (NCI-H69; MTT; 5 days): 5.2 µM

COc1cccc2c1C(=O)c1c(O)c3c(c(O)c1C2=O)C[C@@](O)(C(=O)CO)C[C@@H]3O[C@H]1C[C@H](N)[C@H](O)[C@H](C)O1
IC50 (MDA-MB-157; MTT; 72 h): 0.5 µM

COc1cc2c3c(n(CCCNCCO)c(=O)c2cc1OC)-c1nc2c(cc1C3=O)OCO2
IC50 (RPMI-8226; MTS; 72 h): 0.559 µM
